To fix the notation:
B1: tRNA (parent)
chain: GUUCCGUUGGCGUAAUGGUAACGCGUCUCCCUCCUAAGGAGAAGACUGCGGGUUCGAGUCCCGUACGGAACG

Variants at the floor of the assay were thinned out.

This data set covers variants of B1. As to the kind of experiment: yeast fitness relative to wild type (ratio to wild type); higher = fitter; tRNA-Arg(CCU), competitive growth, 37 C, YPD. An outline of the steps:
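The tRNA-Arg(CCU) gene variants were made by chemical synthesis with a 3% per-site mutation rate at 69 sites and inserted at the native genomic locus of Saccharomyces cerevisiae. After pooling, the strains were competed in YPD at 37°C for 24 hours in six parallel replicates. Gene amplicons from the start population and each end population were read by 100-nucleotide paired-end sequencing, and Darwinian fitness relative to wild type was taken from genotype frequency changes. Genotypes needed ≥ 100 starting reads, and estimates < 0.5 were set to 0.5.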
As for GUUCCGUUGGCGUAAUGGUAACGCGUCUCCCUCCUAAGGAGAAGACUGCGGGUUCGAGCCCCGUAUGGAACG [U59C C66U], the yeast fitness amounted to 0.911.
GUUCCGUUGGCGUAAUGGUAACGCGUCUCCCUCCUAAGGAGAAGACUGCGGGUUCGAGCCCCGUAGGGAACG [U59C C66G]: the yeast fitness is 0.668.
In the case of GUUCCGUUGGCGUAAUGGUAACGCGUCUCCCUCCUAAGGAGAAGACUGCGGGUUCGAGCCCUGUACGUAACG [U59C C62U G68U] it was 0.609.
GUUCCGUUGGCGUAAUGGUAACGCGUCUCCCUCCUAAGGAGAAGACUGCGGGUUCGACUCCCGUACGAAGCG [G58C G68A A70G]: the yeast fitness is at most 0.5.
For the variant GUUCCGUUGGCGUAAUGGUAACGCGUCUCCCUCCUAAGGAGAAGACUGCGGGUUCGAAUCCCGUACGGACCG [G58A A70C], the yeast fitness came to 1.01.
The same measure for GUUCCGUUGGCGUAAUGGUAACGCGUCUCCCUCCUAAGGAGAAGACUGCGGGUUCGAAUCCCGUACGGAGCG [G58A A70G]: 0.949; for GUUCCGUUGGCGUAAUGGUAACGCGUCUCCCUCCUAAGGAGAAGACUGCGGGUUCGAGACCCGAACGGAACG [U59A U64A]: 0.73.
The same measure for GUUCCGUUGGCGUAAUGGUAACGCGUCUCCCUCCUAAGGAGAAGACUGCGGGUUCGAAUCCCGUACGUAACG [G58A G68U]: 0.835; for GUUCCGUUGGCGUAAUGGUAACGCGUCUCCCUCCUAAGGAGAAGACUGCGGGUUCGAGACCCGUACGGCACG [U59A A69C]: 0.914; for GUUCCGUUGGCGUAAUGGUAACGCGUCUCCCUCCUAAGGAGAAGACUGCGGGUUCGAAUCCAGUACGGAACG [G58A C62A]: 0.904.
The same measure for GUUCCGUUGGCGUAAUGGUAACGCGUCUCCCUCCUAAGGAGAAGACUGCGGGUUCGAAUCCUGUACGGAACG [G58A C62U]: 1.07; for GUUCCGUUGGCGUAAUGGUAACGCGUCUCCCUCCUAAGGAGAAGACUGCGGGUUCGAGCCGCGUACGGAACG [U59C C61G]: 0.588.
Turning to GUUCCGUUGGCGUAAUGGUAACGCGUCUCCCUCCUAAGGAGAAGACUGCGGGUUCGACUCCCGUACGGACCG [G58C A70C], the yeast fitness is 0.923.
For the variant GUUCCGUUGGCGUAAUGGUAACGCGUCUCCCUCCUAAGGAGAAGACUGCGGGUUCGACUCCCGUACGGAUCG [G58C A70U], the yeast fitness came to 1.
As to GUUCCGUUGGCGUAAUGGUAACGCGUCUCCCUCCUAAGGAGAAGACUGCGGGUUCGAAUCUCGUACGGAACG [G58A C61U], the yeast fitness came out at 1.03.
In the case of GUUCCGUUGGCGUAAUGGUAACGCGUCUCCCUCCUAAGGAGAAGACUGCGGGUUCGAGCCCCGUACGGCACG [U59C A69C] it was 0.968; in that of GUUCCGUUGGCGUAAUGGUAACGCGUCUCCCUCCUAAGGAGAAGACUGCGGGUUCGACCCCCGUACGGAACG [G58C U59C], 0.948.
The same measure for GUUCCGUUGGCGUAAUGGUAACGCGUCUCCCUCCUAAGGAGAAGACUGCGGGUUCGUGUCCCGUACAGAACG [A57U G67A]: 0.84.
As to GUUCCGUUGGCGUAAUGGUAACGCGUCUCCCUCCUAAGGAGAAGACUGCGGGUUCGAUUCCCGUUCGGAACG [G58U A65U], the yeast fitness came to 0.979.
The same measure for GUUCCGUUGGCGUAAUGGUAACGCGUCUCCCUCCUAAGGAGAAGACUGCGGGUUCGACUCCCGUACUGAACG [G58C G67U]: 0.832; for GUUCCGUUGGCGUAAUGGUAACGCGUCUCCCUCCUAAGGAGAAGACUGCGGGUUCGAAUCCCCUACGGAACG [G58A G63C]: 0.784; for GUUCCGUUGGCGUAAUGGUAACGCGUCUCCCUCCUAAGGAGAAGACUGCGGGUUCGAAUCCCAUACGGAACG [G58A G63A]: 0.954.
As to GUUCCGUUGGCGUAAUGGUAACGCGUCUCCCUCCUAAGGAGAAGACUGCGGGUUCGUGUCACGUACGGAACG [A57U C61A], the yeast fitness is 0.528.
Consider GUUCCGUUGGCGUAAUGGUAACGCGUCUCCCUCCUAAGGAGAAGACUGCGGGUUCGUGUCGCGUACGGAACG [A57U C61G], for which the yeast fitness came to 0.592.
Consider GUUCCGUUGGCGUAAUGGUAACGCGUCUCCCUCCUAAGGAGAAGACUGCGGGUUCGAAUCGCGUACGGAUCG [G58A C61G A70U], for which the yeast fitness came out at 0.749.
The same measure for GUUCCGUUGGCGUAAUGGUAACGCGUCUCCCUCCUAAGGAGAAGACUGCGGGUUCGAAUCCCAUCCGGAACG [G58A G63A A65C]: 0.584; for GUUCCGUUGGCGUAAUGGUAACGCGUCUCCCUCCUAAGGAGAAGACUGCGGGUUCGAAUCCCGUCCGGAACG [G58A A65C]: 1.05; for GUUCCGUUGGCGUAAUGGUAACGCGUCUCCCUCCUAAGGAGAAGACUGCGGGUUCGAAUCCCGUGCGGAACG [G58A A65G]: 0.965.
The same measure for GUUCCGUUGGCGUAAUGGUAACGCGUCUCCCUCCUAAGGAGAAGACUGCGGGUUCGACACCCGUACCGAACG [G58C U59A G67C]: 0.556; for GUUCCGUUGGCGUAAUGGUAACGCGUCUCCCUCCUAAGGAGAAGACUGCGGGUUCGAGACCCGUACGGAUCG [U59A A70U]: 0.91; for GUUCCGUUGGCGUAAUGGUAACGCGUCUCCCUCCUAAGGAGAAGACUGCGGGUUCGAGACCCGUACGGAGCG [U59A A70G]: 0.975.
In the case of GUUCCGUUGGCGUAAUGGUAACGCGUCUCCCUCCUAAGGAGAAGACUGCGGGUUCGUGUCCUGUACGGAACG [A57U C62U] it was 0.617; in that of GUUCCGUUGGCGUAAUGGUAACGCGUCUCCCUCCUAAGGAGAAGACUGCGGGUUCGAGACCCGUCCGGACCG [U59A A65C A70C], 0.551.
On to GUUCCGUUGGCGUAAUGGUAACGCGUCUCCCUCCUAAGGAGAAGACUGCGGGUUCGAAUCCCGUACUGAACG [G58A G67U], for which the yeast fitness was 0.804.
In the case of GUUCCGUUGGCGUAAUGGUAACGCGUCUCCCUCCUAAGGAGAAGACUGCGGGUUCGAGACCGGUACGGAACG [U59A C62G] it was 0.563; in that of GUUCCGUUGGCGUAAUGGUAACGCGUCUCCCUCCUAAGGAGAAGACUGCGGGUUCGAGACCAGUACGGAACG [U59A C62A], 0.657.
The same measure for GUUCCGUUGGCGUAAUGGUAACGCGUCUCCCUCCUAAGGAGAAGACUGCGGGUUCGAAUCCCGUACGUAGCG [G58A G68U A70G]: 0.601.
